Ecoli rRNA inh: selective bacterial rRNA inhibition in E. coli | E. coli WT GFP vs humanized-ribosome RFP mutants, fluorescence, 24 h; stronger effect = lower value; DMSO median 0, no signal -100 | GFP signal change (wild-type ribosome), % (test concentration not listed) | hit rate 1.6% among 350,000 | AID 720706;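 active = significant combined selectivity score with lowered wild-type GFP, culture density cut under 30%, mutant RFP and density less affected; inactive = any of these conditions unmet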
DENV2 CPE: DENV2-induced cell death inhibition; DENV2-infected cells, cytopathic effect rescue, plate reader; CPE inhibition, % at 9.99 µM; hit rate 1.7% among 350,000; AID 651640; in the data active = CPE inhibition above about 20%, passing the limit was not always enough; tested in BHK-21 cells
miR-122 sensor: blocks miR-122 activity in Huh7 sensor cells; Huh7 miR-122 Renilla luciferase sensor, 48 h; neutral wells = 0, positive control = 100; activation (reporter increase), % at 12.5 µM; hit rate 0.3% among 340,000;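 active = mean replicate activation score at least 90 and every replicate individually at or above 90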;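 note: higher luciferase means less miR-122 activity so hits act as miR-122 inhibitors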
Cneo AK release: Cryptococcus neoformans lysis via adenylate kinase release | C. neoformans lysis, adenylate kinase release luminescence, 4 h; normalised: neutral wells 0, clomiphene wells 100 | lysis activity, % at 15 µM | hit rate 0.2% among 360,000 | AID 651654;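 active = mean lysis activity across replicates of at least 80%, whatever share of replicates individually reach that level; inactive = mean lysis activity below 80%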
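Material – Cryptococcus neoformans yeast cells · Quantity – 5 × 10^6 yeast cells/mL · Buffer or medium – YPD medium · Compound – single dose · Timing – 4 h static compound exposure, 37 °C, read 1 h post-reagent · Signal – adenylate kinase release luminescence · Read-out basis – lysis from increased AK signal · Benchmarks – Clomiphene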
E-selectin induc: induces E-selectin expression in human endothelial cells. HUVEC E-selectin immunofluorescence imaging; normalized: neutral wells 0, TNF-alpha wells 100. activation, % at 7.58 µM. hit rate 0.37% among 260,000;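 active = mean E-selectin-positive cell signal at least 10% of the positive control, reached in at least 60% of replicates, without over 20% cell loss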
Target sequence (P16581 whole entry, looked up): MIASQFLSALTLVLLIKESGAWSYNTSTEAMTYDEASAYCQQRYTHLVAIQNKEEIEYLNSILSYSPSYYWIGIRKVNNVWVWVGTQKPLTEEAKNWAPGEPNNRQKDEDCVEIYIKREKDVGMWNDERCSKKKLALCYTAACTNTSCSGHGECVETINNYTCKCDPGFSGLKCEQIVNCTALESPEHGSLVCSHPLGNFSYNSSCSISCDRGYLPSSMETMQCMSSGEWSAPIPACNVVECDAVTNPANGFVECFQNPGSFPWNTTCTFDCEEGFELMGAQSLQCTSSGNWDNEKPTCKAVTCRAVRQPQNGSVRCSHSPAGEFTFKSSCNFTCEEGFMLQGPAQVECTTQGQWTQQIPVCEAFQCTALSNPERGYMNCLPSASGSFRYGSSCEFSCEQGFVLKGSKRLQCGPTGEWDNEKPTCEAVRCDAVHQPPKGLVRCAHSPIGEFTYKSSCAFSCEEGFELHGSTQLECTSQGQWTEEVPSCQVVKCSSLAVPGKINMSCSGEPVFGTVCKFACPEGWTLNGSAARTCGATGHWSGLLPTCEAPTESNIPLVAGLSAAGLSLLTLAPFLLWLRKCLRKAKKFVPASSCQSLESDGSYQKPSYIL
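Read-out: % PE-positive cells | Test system: HUVEC | Doses: One compound dose added by pin transfer | Buffer or medium: EGM-2 over gelatin coat | Signal: Immunofluorescence imaging | Benchmarks: TNF-alpha, DMSO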
Numbers stand for hits; . = inactive; ? = inconclusive; / = not tested or not shown; [ ] = dose if it differs, or a comment. Compounds with a hit are over-represented: about 3.1% of the library has one in this group of screens.

SMILES	Ecoli rRNA inh	DENV2 CPE	miR-122 sensor	Cneo AK release	E-selectin induc
CCS(=O)(=O)N1CCCCN2[C@H](CO)[C@H](c3ccc(C4=CCCC4)cc3)[C@H]2C1	.	.	.	.	.
CCC(CO)Oc1cc(NC(=O)c2ccc(OC)cc2)c2ncn(C(C)C)c2c1 (stereo not drawn)	-20.1	?	.	.	.
COC(=O)c1sc(-c2ccccc2)cc1NC(=O)C1CC1	-27	.	/	/	.
O=C(C[C@@H]1C=C[C@@H](NC(=O)c2cccc(F)c2)[C@H](CO)O1)NCCN1CCCC1	.	.	/	95	.
Cc1nc(-c2cccc(NC(=O)c3cccc(S(=O)(=O)N4CCCC4)c3)c2)cs1	-29	.	.	.	/
CCCCC(=O)N/N=C/c1cc([N+](=O)[O-])ccc1N1CCOCC1	/	/	.	.	/
COCC(=O)N1[C@H](C(=O)Nc2ccccc2)[C@@H](CO)[C@@H]2Cn3c(ccc(-c4ccccc4)c3=O)[C@@H]21	.	.	.	.	.
Cc1ccc(OCCC(=O)OCC(=O)NCCc2ccccc2)cc1	-22	.	/	/	/
CCC(=O)Nc1ccc2c(c1)OC[C@@H](C)N(C(=O)c1ccccc1F)C[C@H](C)[C@H](OC)CN(C)C2=O	.	.	.	.	.
Cc1ccccc1OCC(=O)OCC(=O)NCc1ccccc1	.	.	.	.	/
Oc1c(N=Nc2nn[nH]n2)ccc2ccccc12	.	69	/	/	.
COc1ccccc1NC(=O)c1ccc(NC(=O)c2ccco2)cc1	.	.	.	/	.
CCOC(=O)c1cnc(-n2nc(C)cc2C)nc1NC1CCCC1	-49	.	.	.	.
Cc1cc(C)n(CC(=O)N/N=C/c2cc(Br)cc([N+](=O)[O-])c2O)n1	.	.	/	/	.
O=C(NCc1ccc(F)cc1)[C@H]1[C@H](CO)[C@H]2Cn3c(cccc3=O)[C@@H]1N2Cc1ccncc1	.	.	.	.	.
Cc1c(Cc2ccc3c(c2)OCO3)sc(NC(=O)C2CC2)c1C(N)=O	-27	.	.	.	.
Cn1cnc(C(=O)NCc2ccccc2)c1C(=O)NCc1ccccc1	-31.5	.	.	.	.
N#C[C@H]1[C@@H](c2ccccc2C2=CCCC2)[C@@H](CO)N1C(=O)C1CCC1	.	37.4	/	/	.
COc1ccc(S(=O)(=O)Nc2ccc3c(c2)C(=O)N([C@H](C)CO)C[C@H](C)[C@@H](CN(C)Cc2ccc(Cl)c(Cl)c2)O3)cc1	.	.	.	.	.
CCCC#Cc1ccc2c(c1)O[C@@H](CN(C)C(=O)c1ccncc1)[C@@H](C)CN([C@@H](C)CO)S2(=O)=O	.	.	.	.	.
COc1ccc(NC(=O)N(C)C[C@@H]2Oc3ccc(NS(C)(=O)=O)cc3CC(=O)N([C@H](C)CO)C[C@@H]2C)cc1	.	33.8	.	.	.
Cc1cc(S(=O)(=O)NCc2ccco2)c(C)cc1Cl	.	.	.	.	.
CCN(c1ccc(NC(=O)COC(=O)c2ccc(C)s2)cc1)C(C)C	-27.2	.	.	.	/
CC(C)NC(=O)N(C)C[C@@H]1Oc2ccc(NC(=O)Cc3ccccc3)cc2C(=O)N([C@H](C)CO)C[C@H]1C	.	78	.	.	/
COCC#Cc1ccc2c(c1)O[C@H](CN(C)Cc1ccccn1)[C@@H](C)CN([C@H](C)CO)S2(=O)=O	.	.	.	.	.
O=C(C1CCC1)N1CC[C@@H]2[C@H](CO)Nc3ccc(C4=CCCCC4)cc3[C@@H]21	.	/	/	/	/
CC(NC(=O)COC(=O)C1CCN(c2ccc(C(F)(F)F)cn2)CC1)c1ccc(F)cc1 (stereo not drawn)	.	.	.	.	/
CCC(=O)N1[C@@H](CO)[C@@H](c2ccc(-c3ccccc3C)cc2)C12CN(C(C)=O)C2	.	60	/	/	.
Cc1noc(C)c1NC(=O)N(C)C[C@H]1Oc2c(NC(=O)c3cnccn3)cccc2C(=O)N([C@H](C)CO)C[C@@H]1C	.	.	.	.	.
COCC#Cc1ccc2c(c1)O[C@H](CN(C)S(=O)(=O)c1ccc(OC)cc1)[C@H](C)CN([C@H](C)CO)S2(=O)=O	.	.	120[16.7 µM]	87	.
